The values below come from article PMC6347502 (Photochemistry and photobiology, 2018).

The nature of series [1]: Nanosecond transient absorption lifetime. It is filed as physicochemical. Conditions: degassed MeCN. The method, boiled down:
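Nanosecond laser flash photolysis on MeCN solutions argon-purged for 45 min. Excitation was 355 nm from a Nd:YAG third harmonic (4.1 ns pulse, 1 Hz). Transient difference absorption spectra were recorded and lifetimes taken from signal decays.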

Series [2] concerns SK-MEL-28 malignant melanoma cells. As to the kind of experiment: Cytotoxicity and photocytotoxicity, resazurin cell viability, melanoma cells. It is filed as cell-based, human. An outline of the steps: (§1)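 HL-60 cells (suspension, RPMI 1640 + 20% FBS) or SK-MEL-28 cells (adherent, EMEM + 10% FBS) were used in log phase at ≥93% viability and equilibrated for 3 h. Chloride salts were diluted in DPBS (1 nM–300 µM; DMSO <0.1%) and incubated 16 h at 37 °C, 5% CO₂. Cells were then kept dark or given 100 J cm⁻² of visible light (400–700 nm, 44 mW cm⁻²) or red LED light (625 nm, 52.5 mW cm⁻²). After 48 h, resazurin was added for 3 h; fluorescence ex 530/em 620 nm. Triplicate. EC50 from sigmoidal dose–response fit; PI = dark/light EC50.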
(In general: Alamar Blue is a resazurin reagent that responds to reducing activity.)

For series [3], the system named is HL-60 human promyelocytic leukemia cells. As to the kind of experiment: Cytotoxicity and photocytotoxicity, resazurin cell viability, leukemia cells. It is filed as cell-based. An outline of the steps: as §1
Series [4] can be described thus: Singlet oxygen sensitization quantum yield. It is filed as physicochemical.
Another series has as its system pUC19 plasmid DNA. Description: DNA photocleavage, plasmid gel mobility shift assay. The conditions noted are these: pUC19 20 μM NPs, visible light 14 J cm^−2. In kind it is biochemical.
The nature of series [5]: Steady-state and time-resolved emission. It is filed as physicochemical. An outline of the steps: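 PF₆⁻ salts, 5–20 µM, in MeCN argon-sparged in a long-stem cuvette, or as 4:1 EtOH:MeOH glass frozen in liquid N₂ (77 K). Quantum yields from corrected steady-state spectra relative to [Ru(bpy)₃](PF₆)₂ (0.095 deaerated MeCN at 298 K; 0.38 at 77 K). Lifetimes measured with nitrogen/dye laser excitation at 457 nm, monitored at emission maximum, stroboscopic detection.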

The nature of series [6]: UV-vis absorption, molar extinction coefficient at 625 nm. In kind it is physicochemical. The method, boiled down: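 PF₆⁻ salts in spectroscopic-grade MeCN. ε was taken from the slope of absorbance versus concentration over five concentrations, measured in duplicate.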
The conditions of series [7]: cited from earlier work.
For series [8] the following is noted: aerated MeCN; cited from earlier work.

Several values for one entry are separate records, joined by “and”; a condition that tells them apart may be missing. Identical values can stand only once. Like-named read-outs stand apart in the source and are kept apart here.

A word on the EC50: it is the concentration at which the effect is half-maximal.

Consider `F[P-](F)(F)(F)(F)F.F[P-](F)(F)(F)(F)F.[Ru+2].c1ccc(-c2ccccn2)nc1.c1ccc(-c2ccccn2)nc1.c1csc(-c2ccc(-c3cc4cccnc4c4ncccc34)s2)c1` [Compound 2, Ru(bpy)2(phen-2T)PF6], for which, in series [1], the “τTA, lifetime of nonemissive 3IL state” value is listed as 43 μs. For the same compound, in series [2] (ratio of dark to red-light (625 nm) EC50, SKMEL28), the “PI red light, SKMEL28” value was 2. For the same compound, in series [2] (ratio of dark to visible-light EC50, SKMEL28), the “PI (phototherapeutic index) visible light, SKMEL28” value was 150. In addition, the EC50 in series [2] (read-out: EC50 dark, SKMEL28, SKMEL28, dark) is 32 ± 1 µM. In series [3] (ratio of dark to red-light (625 nm) EC50, HL60), the “PI red light, HL60” value was 19. Also, the “PI visible light, HL60” value in [3] (ratio of dark to visible-light EC50, HL60) came out at 835. Also, the “ΦΔ (singlet oxygen quantum yield) 298 K” value in [4] (air-saturated MeCN at 298 K, relative to [Ru(bpy)3](PF6)2) was 0.78. The “1O2 quantum yield (ΦΔ)” value in series [4] (air-saturated MeCN, room temperature) is 74–78% and 78% and 74%. Further, in the series with pUC19 plasmid DNA, the “MC:NP ratio for complete photocleavage (conversion of Form I to Form II DNA)” value is reported as 1. In addition, the “τem 77 K” value in [5] (77 K, EtOH:MeOH (4:1) glass) is reported as 6,600 ns. Also, the “Φ (emission quantum yield) 77 K” value in series [5] (77 K, EtOH:MeOH (4:1) glass, PF6 salt) was found to be 0.14. For the same compound, the “τem 298 K” value in [5] (298 K, argon-purged MeCN) is given as 1,030 ns. Also, the “Φ (emission quantum yield) 298 K” value in series [5] (298 K, argon-purged MeCN, PF6 salt) was 0.0092. Also, the “molar absorptivity at 625 nm (ε625 nm)” value in series [6] was less than 100 M⁻¹ cm⁻¹.
Turning to `F[P-](F)(F)(F)(F)F.F[P-](F)(F)(F)(F)F.[Ru+2].c1ccc(-c2ccccn2)nc1.c1ccc(-c2ccccn2)nc1.c1ccc(-c2ccccn2)nc1` [[Ru(bpy)3](PF6)2], the Φem reference value is 0.38 in series [7] (77 K in frozen 4:1 v/v EtOH:MeOH), 0.012 in series [7] (298 K in aerated MeCN) and 0.095 in series [7] (298 K in deaerated MeCN). Moreover, in series [7], the emission lifetime is listed as 0.9 μs. Besides, the ΦΔ of standard in series [8] is on record as 0.56.
